Experimental data reported in ChEMBL document CHEMBL1138474, “Modulation of the transient receptor potential vanilloid channel TRPV4 by 4alpha-phorbol esters: a structure-activity study” (J Med Chem, 2009).
Activity calls are given as the source filed them. The rule behind the calls is not given here.

Experiments:
[1] = biological target: Transient receptor potential cation channel subfamily V member 4 (Mus musculus, UniProt Q9EPK8); test: Activation of mouse wild type TRPV4 expressed in HEK293 cells assessed as increase in intracellular calcium concentration; type: cell-based
Chain of Transient receptor potential cation channel subfamily V member 4 (Mus musculus, UniProt Q9EPK8) (Q9EPK8 whole entry, the tested form may be a part): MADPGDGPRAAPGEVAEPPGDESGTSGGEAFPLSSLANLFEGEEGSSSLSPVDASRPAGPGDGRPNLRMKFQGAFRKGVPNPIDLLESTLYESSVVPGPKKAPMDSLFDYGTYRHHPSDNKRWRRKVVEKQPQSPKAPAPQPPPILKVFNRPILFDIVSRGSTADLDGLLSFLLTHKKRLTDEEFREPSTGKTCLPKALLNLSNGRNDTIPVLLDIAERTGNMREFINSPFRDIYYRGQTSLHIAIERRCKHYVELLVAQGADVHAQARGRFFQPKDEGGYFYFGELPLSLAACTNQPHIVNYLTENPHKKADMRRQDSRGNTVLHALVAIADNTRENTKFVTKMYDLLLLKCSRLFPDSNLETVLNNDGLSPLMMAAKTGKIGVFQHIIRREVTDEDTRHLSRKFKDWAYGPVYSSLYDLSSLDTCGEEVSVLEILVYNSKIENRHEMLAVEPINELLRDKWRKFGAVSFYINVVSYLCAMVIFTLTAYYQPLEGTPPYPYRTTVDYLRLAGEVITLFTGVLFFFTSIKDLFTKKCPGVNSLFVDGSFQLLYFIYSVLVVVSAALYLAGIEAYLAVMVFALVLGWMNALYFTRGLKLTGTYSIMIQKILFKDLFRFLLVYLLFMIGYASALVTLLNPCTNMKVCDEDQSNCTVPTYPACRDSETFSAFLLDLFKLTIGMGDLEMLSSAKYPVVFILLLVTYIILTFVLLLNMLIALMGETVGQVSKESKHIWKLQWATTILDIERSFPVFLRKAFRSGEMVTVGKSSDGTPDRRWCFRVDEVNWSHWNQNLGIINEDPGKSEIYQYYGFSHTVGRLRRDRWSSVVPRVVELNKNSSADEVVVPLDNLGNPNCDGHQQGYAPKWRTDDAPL
Outline: (§1)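 mTRPV4 (wild type or the Y556A, S557A or W586A TM3-4 mutant) in pCAGGS/Ires-GFP was transiently transfected into HEK293 cells and incubated overnight. GFP-positive cells on poly-L-lysine coverslips were loaded with 4 µM Fura-2 AM for 30 min at 37 °C and perfused with Krebs solution (1.5 mM CaCl2, pH 7.4). The 340/380 nm ratio (510 nm emission) gave ∆Fura-2 ratio. EC50 came from a Hill fit, >15 cells, three transfections.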

[2] = biological target: Transient receptor potential cation channel subfamily V member 4 (Mus musculus, UniProt Q9EPK8, Y556A); test: Activation of mouse TRPV4 Y556A mutant expressed in HEK293 cells assessed as increase in intracellular calcium concentration; type: cell-based; outline: as §1
Chain of Transient receptor potential cation channel subfamily V member 4 (Mus musculus, UniProt Q9EPK8, Y556A) (Q9EPK8 whole entry Y556A): as the sequence (Q9EPK8 whole entry, the tested form may be a part) above, with Y556A counted along it

[3] = biological target: Transient receptor potential cation channel subfamily V member 4 (Mus musculus, UniProt Q9EPK8, W586A); test: Activation of mouse TRPV4 W586A mutant expressed in HEK293 cells assessed as increase in intracellular calcium concentration; type: cell-based; outline: as §1
Chain of Transient receptor potential cation channel subfamily V member 4 (Mus musculus, UniProt Q9EPK8, W586A) (Q9EPK8 whole entry W586A): as the sequence (Q9EPK8 whole entry, the tested form may be a part) above, with W586A counted along it

HEK293 = test: Effect on intracellular calcium level in non transfected HEK293 cells assessed as increase in fura-2 ratio; type: functional, cell-based; settings: Homo sapiens
Outline: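 GFP-negative cells from the same coverslips as the mTRPV4-transfected HEK293 cells served as untransfected controls. Cells were loaded with 4 µM Fura-2 AM for 30 min at 37 °C and perfused with Krebs solution (pH 7.4). ∆Fura-2 ratio was taken as (Rt−Rt0)/Rt0 from 340/380 nm excitation, with background subtracted.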

[4] = biological target: Transient receptor potential cation channel subfamily V member 4 (Mus musculus, UniProt Q9EPK8, S557A); test: Activation of mouse TRPV4 S557A mutant expressed in HEK293 cells assessed as increase in intracellular calcium concentration; type: cell-based; outline: as §1
Chain of Transient receptor potential cation channel subfamily V member 4 (Mus musculus, UniProt Q9EPK8, S557A) (Q9EPK8 whole entry S557A): as the sequence (Q9EPK8 whole entry, the tested form may be a part) above, with S557A counted along it

Row | SMILES | EC50 [1] [µM] | EC50 [2] [µM] | EC50 [3] [µM] | Activity (HEK293) | EC50 [4] [nM]
1 | CCCCCCCCCC(=O)O[C@@H]1[C@@H](C)[C@]2(O)[C@@H]3C=C(C)C(=O)[C@@H]3CC(CO)=C[C@H]2[C@@H]2C(C)(C)[C@]12OC(=O)CCCCCCCCC | > 50 | – | – | – | –
2 | CCCCCCCCCC(=O)O[C@@H]1[C@@H](C)[C@@]2(O)[C@@H](C=C(CO)C[C@@]3(O)C(=O)C(C)=C[C@@H]23)[C@@H]2C(C)(C)[C@]12OC(=O)CCCCCCCCC | 0.37 | 6.3 | > 6 | Active | 320
3 | CCCC(=O)O[C@@H]1[C@@H](C)[C@@]2(O)[C@@H](C=C(CO)C[C@]3(O)C(=O)C(C)=C[C@@H]23)[C@@H]2C(C)(C)[C@]12OC(=O)CCC | 22.5 | – | – | – | –
4 | CCCCCCCC(=O)O[C@@H]1[C@@H](C)[C@@]2(O)[C@@H](C=C(CO)C[C@@]3(O)C(=O)C(C)=C[C@@H]23)[C@@H]2C(C)(C)[C@]12OC(=O)CCCCCCC | > 50 | – | – | – | –
5 | CCCCCCCCCC(=O)O[C@@]12[C@H](O)[C@@H](C)[C@@]3(O)[C@@H](C=C(CO)C[C@@]4(O)C(=O)C(C)=C[C@@H]34)[C@@H]1C2(C)C | 0.45 | – | – | Active | –
